Key:
A549 = test: Growth inhibition of human A549 cells; type: functional; settings: for CC50: read-out: Log LC50 (the source's name) (converted); for TGI: read-out: Log TGI (converted)
SK-OV-3 = test: Growth inhibition of human SK-OV3 cells; type: functional; settings: for TGI: read-out: Log TGI (converted)
Hs-578T = test: Growth inhibition of human HS578T cells; type: functional; settings: for TGI: read-out: Log TGI (converted)
U-251 = test: Growth inhibition of human U251 cells; type: functional; settings: for TGI: read-out: Log TGI (converted)
SK-MEL-28 = test: Growth inhibition of human SK-MEL28 cells; type: functional; settings: for CC50: read-out: Log LC50 (the source's name) (converted); for TGI: read-out: Log TGI (converted)
HOP-92 = test: Growth inhibition of human HOP92 cells; type: functional; settings: for CC50: read-out: Log LC50 (the source's name) (converted); for TGI: read-out: Log TGI (converted)
OVCAR-5 = test: Growth inhibition of human OVACAR5 cells; type: functional; settings: for TGI: read-out: Log TGI (converted)
MDA-MB-231 = test: Growth inhibition of human MDA-MB-231 cells; type: functional; settings: for TGI: read-out: Log TGI (converted)
MOLT-4 = test: Growth inhibition of human MOLT4 cells; type: functional; settings: for CC50: read-out: Log LC50 (the source's name) (converted)
KM12 = test: Growth inhibition of human KM12 cells; type: functional; settings: for CC50: read-out: Log LC50 (the source's name) (converted); for TGI: read-out: Log TGI (converted)
PC-3 = test: Growth inhibition of human PC3 cells; type: functional; settings: for TGI: read-out: Log TGI (converted)
EKVX = test: Growth inhibition of human EKVX cells; type: functional; settings: for CC50: read-out: Log LC50 (the source's name) (converted); for TGI: read-out: Log TGI (converted)
[1] = Inhibition of luciferase at 30 uM
Method in brief: (§1)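 Purified recombinant firefly luciferase (QuantiLum, 46.8 μg mL−1) mixed with compound in passive lysis buffer containing BSA (1 mg mL−1); equal volume of luciferase substrate added, light output read; percentage inhibition relative to DMSO control; concentration-response curves up to 30 μM.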

RPMI-8226 = test: Growth inhibition of human RPMI8226 cells; type: functional; settings: for CC50: read-out: Log LC50 (the source's name) (converted); for TGI: read-out: Log TGI (converted)
[2] = DPPH radical scavenging activity relative to Trolox; type: functional; parameters: concentration or dose not given beside the values
Method in brief: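 Compounds were made up as DMSO stocks and diluted in isopropanol to a final 10 μM. Each was mixed with DPPH in isopropanol at 10 μM or 30 μM DPPH, and absorbance was read at 515 nm. Scavenging was calculated as [1 − OD515(compound)/OD515(control)] × 100, then expressed as a percentage of Trolox activity. One experiment was run in triplicate.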

BT-549 = test: Growth inhibition of human BT549 cells; type: functional; settings: for TGI: read-out: Log TGI (converted)
[3] = Inhibition of 1,10-phenanthroline-induced HIF1 activation in T47D cells by TK-luciferase assay; type: cell-based; settings: Homo sapiens
Method in brief: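 HIF-1 reporter (pHRE-TK-Luc) assays in transfected PC-3 or T47D cells; HIF-1 induced by hypoxia or by the hypoxia mimetic 1,10-phenanthroline (10 μM); compounds at half-log concentrations; luciferase activity measured; IC50 from experiments in triplicate.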

HOP-62 = test: Growth inhibition of human HOP62 cells; type: functional; settings: for CC50: read-out: Log LC50 (the source's name) (converted); for TGI: read-out: Log TGI (converted)
MDA-MB-435 = test: Growth inhibition of human MDA-MB-435 cells; type: functional; settings: for TGI: read-out: Log TGI (converted)
HL-60 = test: Growth inhibition of human HL60 cells; type: functional; settings: for TGI: read-out: Log TGI (converted)
SW-620 = test: Growth inhibition of human SW620 cells; type: functional; settings: for CC50: read-out: Log LC50 (the source's name) (converted); for TGI: read-out: Log TGI (converted)
HCT-116 = test: Growth inhibition of human HCT116 cells; type: functional; settings: for CC50: read-out: Log LC50 (the source's name) (converted); for TGI: read-out: Log TGI (converted)
UACC-62 = test: Growth inhibition of human UACC62 cells; type: functional; settings: for TGI: read-out: Log TGI (converted)
SR = test: Growth inhibition of human SR cells; type: functional
A498 = test: Growth inhibition of human A498 cells; type: functional
[4] = Inhibition of luciferase; method in brief: as §1

CCCc1cc(=O)c2c(O)c3c(OC)cc(O)cc3cc2o1
GI50 (A549): 19.1 µM
CC50 (A549): > 100 µM
TGI (A549): 50.1 µM
GI50 (SK-OV-3): 32.4 µM
LC50 (SK-OV-3): > 100 µM
TGI (SK-OV-3): 85.1 µM
GI50 (Hs-578T): 25.1 µM
LC50 (Hs-578T): > 100 µM
TGI (Hs-578T): 67.6 µM
GI50 (U-251): 16.2 µM
LC50 (U-251): 95.5 µM
TGI (U-251): 38.9 µM
GI50 (SK-MEL-28): 20 µM
CC50 (SK-MEL-28): 87.1 µM
TGI (SK-MEL-28): 41.7 µM
GI50 (HOP-92): 17.4 µM
CC50 (HOP-92): > 100 µM
TGI (HOP-92): 46.8 µM
GI50 (OVCAR-5): 25.1 µM
LC50 (OVCAR-5): > 100 µM
TGI (OVCAR-5): 60.3 µM
GI50 (MDA-MB-231): 15.5 µM
LC50 (MDA-MB-231): > 100 µM
TGI (MDA-MB-231): 45.7 µM
CC50 (MOLT-4): > 100 µM
GI50 (KM12): 17.4 µM
CC50 (KM12): 93.3 µM
TGI (KM12): 39.8 µM
GI50 (PC-3): 20.4 µM
LC50 (PC-3): > 100 µM
TGI (PC-3): 67.6 µM
GI50 (EKVX): 28.8 µM
CC50 (EKVX): > 100 µM
TGI (EKVX): 97.7 µM
inhibition [1]: 48%
GI50 (RPMI-8226): 14.5 µM
CC50 (RPMI-8226): > 100 µM
TGI (RPMI-8226): 43.7 µM
Activity [2]: 40%
GI50 (BT-549): 18.2 µM
LC50 (BT-549): 95.5 µM
TGI (BT-549): 41.7 µM
IC50 [3]: 0.6 µM
GI50 (HOP-62): 22.9 µM
CC50 (HOP-62): > 100 µM
TGI (HOP-62): 56.2 µM
GI50 (MDA-MB-435): 20.9 µM
LC50 (MDA-MB-435): > 100 µM
TGI (MDA-MB-435): 57.5 µM
GI50 (HL-60): 30.9 µM
LC50 (HL-60): > 100 µM
TGI (HL-60): 61.7 µM
GI50 (SW-620): 21.4 µM
CC50 (SW-620): 77.6 µM
TGI (SW-620): 40.7 µM
GI50 (HCT-116): 18.6 µM
CC50 (HCT-116): 75.9 µM
TGI (HCT-116): 37.2 µM
GI50 (UACC-62): 15.5 µM
LC50 (lethal concentration, 50% cell kill) (UACC-62): 57.5 µM
TGI (UACC-62): 29.5 µM

CCCc1cc(=O)c2c(OC)c3c(OC)cc(O)c(Oc4c(O)cc(OC)c5c(OC)c6c(=O)cc(CCC)oc6cc45)c3cc2o1
GI50 (A549): 11.2 µM
CC50 (A549): 72.4 µM
TGI (A549): 28.8 µM
GI50 (SK-OV-3): 15.1 µM
LC50 (SK-OV-3): 53.7 µM
TGI (SK-OV-3): 28.2 µM
GI50 (Hs-578T): 5.89 µM
LC50 (Hs-578T): 100 µM
TGI (Hs-578T): 69.2 µM
GI50 (U-251): 4.68 µM
LC50 (U-251): 41.7 µM
TGI (U-251): 15.8 µM
GI50 (SR): 2.88 µM
CC50 (SR; read-out: Log LC50 (the source's name) (converted)): 77.6 µM
TGI (SR; read-out: Log TGI (converted)): 7.08 µM
GI50 (SK-MEL-28): 11.5 µM
CC50 (SK-MEL-28): 53.7 µM
TGI (SK-MEL-28): 24.5 µM
GI50 (HOP-92): 2.14 µM
CC50 (HOP-92): 50.1 µM
TGI (HOP-92): 13.8 µM
GI50 (OVCAR-5): 7.08 µM
LC50 (OVCAR-5): 100 µM
TGI (OVCAR-5): 30.9 µM
GI50 (MDA-MB-231): 6.31 µM
LC50 (MDA-MB-231): 53.7 µM
TGI (MDA-MB-231): 21.4 µM
GI50 (MOLT-4): 3.24 µM
CC50 (MOLT-4): 97.7 µM
TGI (MOLT-4; read-out: Log TGI (converted)): 11.5 µM
GI50 (KM12): 13.8 µM
CC50 (KM12): 69.2 µM
TGI (KM12): 30.9 µM
GI50 (PC-3): 6.31 µM
LC50 (PC-3): 46.8 µM
TGI (PC-3): 20 µM
GI50 (EKVX): 4.37 µM
CC50 (EKVX): 44.7 µM
TGI (EKVX): 16.6 µM
GI50 (A498): 18.2 µM
LC50 (A498): 60.3 µM
TGI (A498; read-out: Log TGI (converted)): 33.1 µM
GI50 (RPMI-8226): 4.9 µM
CC50 (RPMI-8226): 70.8 µM
TGI (RPMI-8226): 21.4 µM
Activity [2]: 40%
GI50 (BT-549): 3.09 µM
LC50 (BT-549): 34.7 µM
TGI (BT-549): 11.2 µM
IC50 [3]: 0.8 µM
GI50 (HOP-62): 2.57 µM
CC50 (HOP-62): 28.2 µM
TGI (HOP-62): 8.13 µM
GI50 (MDA-MB-435): 2.24 µM
LC50 (MDA-MB-435): 15.8 µM
TGI (MDA-MB-435): 5.13 µM
GI50 (HL-60): 3.89 µM
LC50 (HL-60): 79.4 µM
TGI (HL-60): 11.2 µM
GI50 (SW-620): 11.5 µM
CC50 (SW-620): 61.7 µM
TGI (SW-620): 26.3 µM
GI50 (HCT-116): 3.39 µM
CC50 (HCT-116): 34.7 µM
TGI (HCT-116): 11.5 µM
IC50 [4]: 2.4 µM
GI50 (UACC-62): 4.9 µM
LC50 (lethal concentration, 50% cell kill) (UACC-62): 41.7 µM
TGI (UACC-62): 17 µM

From ChEMBL document CHEMBL1141286, “Benzochromenones from the marine crinoid Comantheria rotula inhibit hypoxia-inducible factor-1 (HIF-1) in cell-based reporter assays and differentially suppress the growth of certain tumor cell lines” (J Nat Prod, 2007)
